From ChEMBL document CHEMBL3352181, “Novel phenyl and pyridyl substituted derivatives of isoindolines: Synthesis, antitumor activity and DNA binding features” (Eur J Med Chem, 2014)
The source made the active and inactive calls. The calls are words filed in the database; no cut-off is given here.

Assays:
SW-620 [1] = assay: Induction of cell cycle arrest on human SW620 cells assessed as accumulation at subG1 phase at 20 uM after 48 hrs by propidium iodide staining based flow cytometry (reference value: 12.1 +/- 0.3%); assay type: functional; conditions: in the assay text read “after 24 hrs” for “after 48 hrs”
In short: (§1)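 HepG2 or SW620 cells were seeded at 25000 per well. After 24 h they were treated, then harvested 24 or 48 h later. Attached cells were trypsinized, pooled with floating cells, PBS-washed and fixed in 70% ethanol. Cells were stained with PI 1 µg/mL plus RNase A 0.2 µg/mL, and 10 000 events were acquired by flow cytometry. Phase percentages come from DNA histograms, in duplicate, with ANOVA at p < 0.05.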

SW-620 [2] = assay: Induction of cell cycle arrest on human SW620 cells assessed as accumulation at subG1 phase at 50 uM after 48 hrs by propidium iodide staining based flow cytometry (reference value: 12.1 +/- 0.3%); assay type: functional; conditions: in the assay text read “after 24 hrs” for “after 48 hrs”; in short: as §1
SW-620 [3] = assay: Induction of cell cycle arrest on human SW620 cells assessed as accumulation at G1 phase at 20 uM after 48 hrs by propidium iodide staining based flow cytometry (reference value: 38.1 +/- 1.1%); assay type: functional; conditions: in the assay text read “after 24 hrs” for “after 48 hrs”; in short: as §1
SW-620 [4] = assay: Induction of cell cycle arrest on human SW620 cells assessed as accumulation at G1 phase at 50 uM after 48 hrs by propidium iodide staining based flow cytometry (reference value: 38.1 +/- 1.1%); assay type: functional; conditions: in the assay text read “after 24 hrs” for “after 48 hrs”; in short: as §1
SW-620 [5] = assay: Induction of cell cycle arrest on human SW620 cells assessed as accumulation at S phase at 20 uM after 48 hrs by propidium iodide staining based flow cytometry (reference value: 39.4 +/- 0.2%); assay type: functional; conditions: in the assay text read “after 24 hrs” for “after 48 hrs”; in short: as §1
SW-620 [6] = assay: Induction of cell cycle arrest on human SW620 cells assessed as accumulation at S phase at 50 uM after 48 hrs by propidium iodide staining based flow cytometry (reference value: 39.4 +/- 0.2%); assay type: functional; conditions: in the assay text read “after 24 hrs” for “after 48 hrs”; in short: as §1
SW-620 [7] = assay: Induction of cell cycle arrest on human SW620 cells assessed as accumulation at G2/M phase at 20 uM after 48 hrs by propidium iodide staining based flow cytometry (reference value: 22.5 +/- 0.9%); assay type: functional; conditions: in the assay text read “after 24 hrs” for “after 48 hrs”; in short: as §1
SW-620 [8] = assay: Induction of cell cycle arrest on human SW620 cells assessed as accumulation at G2/M phase at 50 uM after 48 hrs by propidium iodide staining based flow cytometry (reference value: 22.5 +/- 0.9%); assay type: functional; conditions: in the assay text read “after 24 hrs” for “after 48 hrs”; in short: as §1
SW-620 [9] = assay: Induction of apoptosis in human SW620 cells assessed as enlarged cells level at 50 uM after 24 hrs by Annexin V-Fluos staining based fluorescent microscopy; assay type: functional, cell-based
In short: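 Cells seeded on chamber slides at 4000 per well and treated 24 h (HepG2 at 25 or 50 µM; SW620 at 50 µM). Incubated 15 min with Annexin V-Fluos reagent plus propidium iodide, washed in PBS, and examined by fluorescence microscopy for morphology and labelling.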

Calf thymus DNA [10] = assay: Binding affinity to calf thymus DNA assessed as change in melting temperature at drug/ base pair ratio of 0.25 by spectrophotometry; assay type: nucleic-acid assay; conditions: Bos taurus
In short: (§2)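 CT-DNA absorbance followed at 260 nm from 20 to 100 °C, rising 1 °C per min, in BPE buffer, with or without compound at drug/base-pair ratio 0.25 or 0.5. Tm taken as midpoint of the hyperchromic transition from first-derivative plots. ΔTm is Tm with compound minus Tm of DNA alone.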

Calf thymus DNA [11] = assay: Binding affinity to calf thymus DNA assessed as change in melting temperature at drug/ base pair ratio of 0.5 by spectrophotometry; assay type: nucleic-acid assay; conditions: Bos taurus; in short: as §2
Calf thymus DNA [12] = assay: Binding affinity to calf thymus DNA at 50 uM circular dichroism spectroscopy; assay type: nucleic-acid assay; conditions: Bos taurus
In short: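 CD spectra recorded from 480 to 230 nm, 10 mm path, 20 °C, in BPE buffer. CT-DNA (50 µM) incubated with compound rising from 1 to 60 µM or to 80 µM. Compound without DNA served as the control for intrinsic CD.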

[13] = target: T1, DNA topoisomerase 1 (Homo sapiens) (UniProt P11387); assay: Inhibition of human topoisomerase 1 assessed as topoisomerase poison activity by measuring generation of open circular DNA using supercoiled pUC19 DNA at 5 to 50 uM by agarose gel electrophoresis
T1 sequence (whole entry): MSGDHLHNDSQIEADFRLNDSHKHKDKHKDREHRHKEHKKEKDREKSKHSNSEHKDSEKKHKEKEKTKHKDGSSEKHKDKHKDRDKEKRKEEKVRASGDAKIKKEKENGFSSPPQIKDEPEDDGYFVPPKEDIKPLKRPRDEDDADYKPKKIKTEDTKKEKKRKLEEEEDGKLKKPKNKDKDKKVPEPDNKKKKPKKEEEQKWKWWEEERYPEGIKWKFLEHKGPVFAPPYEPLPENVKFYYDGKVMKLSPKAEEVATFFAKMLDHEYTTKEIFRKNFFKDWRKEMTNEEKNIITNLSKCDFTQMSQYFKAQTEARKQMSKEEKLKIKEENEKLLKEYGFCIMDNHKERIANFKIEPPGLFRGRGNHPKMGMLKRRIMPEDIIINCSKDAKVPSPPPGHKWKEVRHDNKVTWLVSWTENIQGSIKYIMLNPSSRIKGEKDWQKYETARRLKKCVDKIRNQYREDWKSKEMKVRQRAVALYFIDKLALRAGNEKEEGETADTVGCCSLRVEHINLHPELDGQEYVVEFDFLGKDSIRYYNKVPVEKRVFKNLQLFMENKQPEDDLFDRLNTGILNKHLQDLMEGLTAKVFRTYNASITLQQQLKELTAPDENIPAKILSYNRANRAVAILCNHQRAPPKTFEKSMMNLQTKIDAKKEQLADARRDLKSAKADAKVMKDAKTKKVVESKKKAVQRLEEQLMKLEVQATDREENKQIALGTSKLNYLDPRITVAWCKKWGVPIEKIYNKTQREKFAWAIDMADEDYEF
In short: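 Supercoiled pUC19 plasmid was incubated with human topoisomerase I and graded compound concentrations. Reactions were stopped with SDS and proteinase K. DNA forms were resolved on 1% agarose in TBE (2 h, 120 V), post-stained with ethidium bromide and photographed under UV. Poisoning was read as appearance of nicked DNA, with camptothecin as the positive control.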

Nucleic Acid = assay: Induction of DNA intercalation in supercoiled pUC19 DNA in presence of human topoisomerase 1 assessed as effect on topoisomerase 1-mediated DNA relaxation at 5 to 50 uM by agarose gel electrophoresis; assay type: nucleic-acid assay; conditions: Escherichia coli
In short: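 Supercoiled pUC19 incubated with human topoisomerase I and graded compound concentrations. Stopped with SDS/proteinase K. DNA forms resolved on 1% agarose in TBE, 2 h at 120 V, stained post-run with ethidium bromide and viewed under UV. Camptothecin was the topo I poison control.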

MCF7 = assay: Antiproliferative activity against human MCF7 cells assessed as inhibition of cell proliferation after 72 hrs by MTT assay; assay type: functional, cell-based
In short: (§3)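 Cells grown as monolayers in DMEM with 10% FBS, 2 mM L-glutamine, penicillin/streptomycin, 37 °C, 5% CO2. Seeded at 5000/well on day 0. Compounds added after 24 h as five serial dilutions (0,01 to 100 µM), DMSO ≤0.1%, then 72 h. MTT read-out converted to percentage growth. IC50 by linear regression; quadruplicates in three experiments.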

[14] = (§4) Antiproliferative activity against human SW620 cells assessed as inhibition of cell proliferation after 72 hrs by MTT assay; assay type: functional, cell-based, SW-620; conditions: Homo sapiens, SW-620, 72 h; in short: as §3
SW-620 [15] = assay: as §4; assay type: functional, cell-based; in short: as §3
HepG2 = assay: Antiproliferative activity against human HepG2 cells assessed as inhibition of cell proliferation after 72 hrs by MTT assay; assay type: functional, cell-based; in short: as §3
BJ = assay: Antiproliferative activity against human BJ cells assessed as inhibition of cell proliferation after 72 hrs by MTT assay; assay type: cell-based; conditions: 72 h; in short: as §3
HeLa = assay: Antiproliferative activity against human HeLa cells assessed as inhibition of cell proliferation after 72 hrs by MTT assay; assay type: functional, cell-based; in short: as §3

Work on `Cl.c1ccc2c(c1)CN(c1ccc(C3=NCCN3)nc1)/C2=N/c1ccc(C2=NCCN2)nc1` yielded an Activity (SW-620 [1]) of 7.5%, an Activity (SW-620 [2]) of 7.8% and an Activity (SW-620 [3]) of 19.6%. The Activity (SW-620 [4]) was 22.1%, the Activity (SW-620 [5]) was 40.4% and the Activity (SW-620 [6]) was 36.2%. For the same molecule, the Activity (SW-620 [7]) was 40%, the Activity (SW-620 [8]) was 41.7% and the Activity (SW-620 [9]) was “Active”. The ΔTm (Calf thymus DNA [10]) was 12.2 °C, the ΔTm (Calf thymus DNA [11]) was 17.3 °C and the Activity (Calf thymus DNA [12]) was “Active”. The inhibition [13] was “inactive”, the Activity (Nucleic Acid) was “Active” and the inhibition (MCF7) was “Dose-dependent effect”. For the same molecule, the IC50 (MCF7; Homo sapiens, MCF7, 72 h) was 3.76 µM, the IC50 [14] was 5.26 µM and the inhibition (SW-620 [15]) was “Dose-dependent effect”. The inhibition (HepG2) was “Dose-dependent effect”, the IC50 (HepG2; HepG2, 72 h) was 20.5 µM and the IC50 (BJ; Homo sapiens, BJ) was 4.26 µM. For the same molecule, the “inhibition (INH)” value (BJ; human, bj) was “Dose-dependent effect”, the inhibition (HeLa) was “Dose-dependent effect” and the IC50 (HeLa; Homo sapiens, HeLa, 72 h) was 6.25 µM.
